Published values from different studies.
Lines come from different studies, so protocols differ.
FLT3: Receptor-type tyrosine-protein kinase FLT3 (FLT3, Homo sapiens, UniProt P36888)
FLT3 N841I: Receptor-type tyrosine-protein kinase FLT3 (FLT3, Homo sapiens, UniProt P36888, N841I)
FLT3 D835V: Receptor-type tyrosine-protein kinase FLT3 (FLT3, Homo sapiens, UniProt P36888, D835V)
FLT3 R834Q: Receptor-type tyrosine-protein kinase FLT3 (FLT3, Homo sapiens, UniProt P36888, R834Q)
FLT3 D835H: Receptor-type tyrosine-protein kinase FLT3 (FLT3, Homo sapiens, UniProt P36888, D835H)
FLT3 ITD: Receptor-type tyrosine-protein kinase FLT3 (FLT3, Homo sapiens, UniProt P36888, ITD)
FLT3 K663Q: Receptor-type tyrosine-protein kinase FLT3 (FLT3, Homo sapiens, UniProt P36888, K663Q)

SMILES | target | test | conditions | endpoint | value
CC(C)(O)[C@H]1CC[C@H](Nc2ccc3ncc(-c4cccc(C(F)(F)F)c4)n3n2)CC1 | FLT3 | enzyme activity, inhibitor | 1 µM | remaining activity | 6.31%
O=C(c1ccc(Nc2ncc(Cl)c(-c3ccc(Cl)s3)n2)cc1)N1CCC(N2CCCC2)CC1 | Receptor-type tyrosine-protein kinase FLT3 (FLT3, Homo sapiens, UniProt P36888, D835Y) | binding, competition with immobilised ligand | 1 µM | remaining binding | 1.1%
CN(C)c1nccc(-c2cnc3ncccn23)n1 | FLT3 N841I | binding | 1 µM | remaining binding | 72%
COc1cc(-c2cn(C3CCc4c(F)cccc4N(CC(F)(F)F)C3=O)nn2)ccc1-n1cnc(C)c1 (stereo not shown) | FLT3 N841I | cell-free assay, competition with immobilised ligand | 1 µM | remaining binding | 99%
N#CCCc1ccc2c(c1)-c1[nH]c3ccc([N+](=O)[O-])cc3c1CC(=O)N2 | FLT3 | cell-free assay | 0.5 µM | remaining signal | 15.1%
C[C@H]1CCN(c2nccc(-c3cnn4ncccc34)n2)C1 | FLT3 D835V | binding | 1 µM | remaining binding | 53%
CC(C)(C)c1nc(-c2cccc(NS(=O)(=O)c3c(F)cccc3F)c2F)c(-c2ccnc(N)n2)s1 | FLT3 | enzyme activity, inhibitor, radiometric | 1 µM | remaining activity | 117%
CC1CCCN1c1nccc(-c2cnn3ncccc23)n1 (stereo not shown) | FLT3 R834Q | binding | 1 µM | remaining binding | 100%
Cc1c(NC(=O)c2cc(C(N)=O)nc3cc(F)ccc23)c(C(F)(F)F)nn1Cc1ccc(C#N)cc1 | FLT3 | cell-free assay, competition with immobilised ligand | 1 µM | remaining binding | 99%
O=C(NCCCN1CCOCC1)c1ccc(Nc2ncc(Cl)c(-c3ccc(Cl)s3)n2)cc1 | FLT3 D835H | binding, competition with immobilised ligand | 1 µM | remaining binding | 3.1%
N[C@@H]1CCN(c2nccc(-c3cnn4ncccc34)n2)C1 | FLT3 D835V | binding | 1 µM | remaining binding | 65%
CCCCN(CCCC)C(=O)CN1C[C@H](c2cc(OC)c3c(c2)OCO3)[C@@H](C(=O)O)[C@@H]1CC(C)(C)CCC | FLT3 N841I | cell-free assay, competition with immobilised ligand | 1 µM | remaining binding | 100%
Nc1ncnc2occ(-c3ccc(NC(=O)Nc4cc(C(F)(F)F)ccc4F)cc3)c12 | FLT3 ITD | cell-free assay, inhibitor | 20 µM | remaining signal | 0.1%
Cc1ccc(C(=O)Nc2ccc(CN3CCN(C)CC3)c(C(F)(F)F)c2)cc1C#Cc1cnc2cccnn12 | FLT3 K663Q | enzyme activity, inhibitor | 23.5 nM | remaining activity | 6.3%
F[C@@H]1CCN(c2nccc(-c3cnn4ncccc34)n2)C1 | FLT3 K663Q | binding | 1 µM | remaining binding | 64%
O=C(Nc1cnn(-c2csc(C(=O)NC3COC3)c2)c1)Nc1c(F)cccc1Cl | FLT3 | enzyme activity, inhibitor | 5 µM | remaining activity | 99.2%
Cc1nc(N2CC[C@@H](O)C2)ncc1-c1cc(C(F)(F)F)cc2[nH]ncc12 | FLT3 D835H | binding, competition with immobilised ligand | 1 µM | remaining binding | 100%
Cc1cnc(-c2ccc(-c3ccc(NC(=O)Nc4c(F)cc(F)cc4F)cc3F)c3c2C(=O)NC3)[nH]1 | FLT3 ITD | enzyme activity, inhibitor | 0.1 µM, 90 min | activity vs control | 6.2%
CS(=O)(=O)N1CCCC(NC(=O)[C@H](CCC2CCCCC2)NC(=O)c2ccc(CNc3ncnc4c3nnn4-c3ccccc3)cc2)C1 (stereo partly shown) | FLT3 | cell-free assay, competition with immobilised ligand | 0.1 µM | remaining binding | 82%
O=C(c1ccc(Nc2ncc(Cl)c(-c3cc4ccccc4s3)n2)cc1)N1CCC(N2CCCC2)CC1 | FLT3 R834Q | binding, competition with immobilised ligand | 1 µM | remaining binding | 11%
CN(c1nccc(-c2cnn3ncccc23)n1)C1CC1 | Receptor-type tyrosine-protein kinase FLT3, autoinhibited (FLT3, Homo sapiens, UniProt P36888) | binding | 1 µM | remaining binding | 100%
CN(c1ccnc(CNc2nc(Nc3ccc4c(c3)CC(=O)N4)ncc2C(F)(F)F)n1)S(C)(=O)=O | FLT3 D835H | cell-free assay, competition with immobilised ligand | 1 µM | remaining binding | 15%
